Source: the RNAGym collection of RNA variant scans (doi:10.1126/science.aae0568)
Variants at the floor of the assay were thinned out.

B1: tRNA (parent)
chain: GUUCCGUUGGCGUAAUGGUAACGCGUCUCCCUCCUAAGGAGAAGACUGCGGGUUCGAGUCCCGUACGGAACG

Variants of: B1
Test: yeast fitness relative to wild type (ratio to wild type); higher = fitter; tRNA-Arg(CCU), competitive growth, 37 C, YPD
How it was run: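 Changes in genotype frequencies gave Darwinian fitness relative to wild type. Frequencies were read by 100-nucleotide paired-end sequencing of gene amplicons before and after pooled Saccharomyces cerevisiae strains, carrying tRNA-Arg(CCU) gene variants at the native locus, were competed in YPD at 37°C for 24 hours in six replicates. A genotype was kept only with ≥ 100 starting reads, and estimates < 0.5 were set to 0.5.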
U7G C60A A70C showed a yeast fitness of 0.551.
Work on U7G C55U yielded a yeast fitness of 0.855.
With U7G C55A the yeast fitness was 0.665.
U7G C11G C34U G41A A65C gave a yeast fitness of no more than 0.5.
Work on U7G C11G C34U G41A A65G yielded a yeast fitness of no more than 0.5.
With U7G A45U C55A the yeast fitness was no more than 0.5.
Work on U7G G39A C55U U59G G68C yielded a yeast fitness of no more than 0.5.
In the case of U7G C29A, the yeast fitness is reported as 0.649.
U7G C34U C60A gave a yeast fitness of no more than 0.5.
In the case of U7G C11G C34U G41A G67U, the yeast fitness is reported as no more than 0.5.
Work on U7G C29G G52C A57U yielded a yeast fitness of no more than 0.5.
With U7G U8G A70U the yeast fitness was no more than 0.5.
U7G G52A showed a yeast fitness of 0.723.
Variant U7G A43C U64A has a yeast fitness of 0.682.
Work on U7G C29G C46U yielded a yeast fitness of 0.546.
U7G G9A C30G G51C showed a yeast fitness of no more than 0.5.
For U7G C27G U28G C66U, the yeast fitness was no more than 0.5.
U7G C29G C30U C46U gave a yeast fitness of 0.534.
In the case of U7G G23C C30G A36U C61U, the yeast fitness is reported as no more than 0.5.
For U7G A43C G58C, the yeast fitness was 0.648.
For U7G G63A, the yeast fitness was 0.888.
U7G A57G G68U gave a yeast fitness of no more than 0.5.
For U7G C34A G44C G51A C62A, the yeast fitness was no more than 0.5.
With U7G C27G U28G U59C the yeast fitness was no more than 0.5.
In the case of U7G C22U U26C U64G G67C, the yeast fitness is reported as no more than 0.5.
U7G C31U G39A C55U G68C showed a yeast fitness of no more than 0.5.
For U7G A43G C60U C62U A70C, the yeast fitness was no more than 0.5.
U7G U8A A14G gave a yeast fitness of 0.525.
U7G C11U G12C C33U C61G C62G gave a yeast fitness of no more than 0.5.
With U7G C27G U28G G67A the yeast fitness was 0.547.
For U7G C22U C49G G50C C66A, the yeast fitness was no more than 0.5.
U7G G23U C27G U28G C60A gave a yeast fitness of no more than 0.5.
With U7G A43U U64C the yeast fitness was 0.546.
Work on U7G U13C A57U yielded a yeast fitness of no more than 0.5.
For U7G C49A, the yeast fitness was 0.665.
U7G C29U A36U gave a yeast fitness of no more than 0.5.
Work on U7G C49U A57U yielded a yeast fitness of no more than 0.5.
For U7G U28G C34U G38A, the yeast fitness was no more than 0.5.
In the case of U7G G25C G67A, the yeast fitness is reported as 0.682.
In the case of U7G C27G U32C A36G G63A, the yeast fitness is reported as no more than 0.5.
For U7G C22G A43U U47A G51A, the yeast fitness was 0.664.
For U7G G56C C60U G67C, the yeast fitness was no more than 0.5.
In the case of U7G U13C A37U, the yeast fitness is reported as no more than 0.5.
Work on U7G C61U yielded a yeast fitness of 0.78.
U7G G9A C31G A36G G68C showed a yeast fitness of no more than 0.5.
U7G U8C C11G C34U G41A showed a yeast fitness of 0.547.
For U7G C61U G63A C66A, the yeast fitness was no more than 0.5.
U7G U13A A42G C66G G67C gave a yeast fitness of no more than 0.5.
For U7G C11G C34U G41A C60A C61U G63C C66U, the yeast fitness was no more than 0.5.
For U7G G10C C29A C55U A69U, the yeast fitness was 0.534.
U7G C29A C30A U54A A57G U64A gave a yeast fitness of 0.561.
For U7G G10A C27U G68A, the yeast fitness was no more than 0.5.
For U7G U26C A42U C46U C66U, the yeast fitness was no more than 0.5.
In the case of U7G C66U, the yeast fitness is reported as 0.893.
Variant U7G C66A has a yeast fitness of 0.573.
U7G U16C C30A showed a yeast fitness of no more than 0.5.
Work on U7G C62G A69G yielded a yeast fitness of no more than 0.5.
With U7G U26A G63A the yeast fitness was no more than 0.5.
Work on U7G C46U A70G yielded a yeast fitness of 0.752.
In the case of U7G G41C G58C U59C, the yeast fitness is reported as no more than 0.5.
Work on U7G G12C A14C A15G A37C A57U yielded a yeast fitness of no more than 0.5.
U7G C27A A40U gave a yeast fitness of no more than 0.5.
With U7G C27G U28G G68A the yeast fitness was no more than 0.5.
Variant U7G C31U U47C has a yeast fitness of 0.536.
U7G A65C showed a yeast fitness of 0.998.
Work on U7G G10C C22G C55A yielded a yeast fitness of no more than 0.5.
Variant U7G C22U C49G G50C has a yeast fitness of 0.512.
U7G C11U C60A gave a yeast fitness of no more than 0.5.
With U7G G39C A70U the yeast fitness was 0.553.
U7G C22A C61G gave a yeast fitness of no more than 0.5.
Work on U7G A69U yielded a yeast fitness of 0.894.
Work on U7G U26C C31A G38C yielded a yeast fitness of 0.561.
With U7G U8A A14G C62U A65U the yeast fitness was no more than 0.5.
U7G C24G gave a yeast fitness of 0.619.
With U7G U8A U32C G51C C60U C61U C62U the yeast fitness was 0.599.
With U7G G10C C22G the yeast fitness was no more than 0.5.
U7G C27G U32C A36G gave a yeast fitness of no more than 0.5.
Variant U7G A43C has a yeast fitness of 0.969.
For U7G C30G, the yeast fitness was 0.509.
In the case of U7G C30U, the yeast fitness is reported as 0.895.
U7G C30A showed a yeast fitness of 0.721.
U7G A43G C46G A69U showed a yeast fitness of no more than 0.5.
U7G C27U C33U showed a yeast fitness of no more than 0.5.
U7G C11G C34U C49U U59C C62G showed a yeast fitness of no more than 0.5.
In the case of U7G A45G A65C C66A, the yeast fitness is reported as 1.03.
U7G C33A A69G showed a yeast fitness of 0.598.
In the case of U7G U19C U64C, the yeast fitness is reported as 0.954.
Work on U7G G10C C33U C60G G67A yielded a yeast fitness of no more than 0.5.
In the case of U7G A57G C60U, the yeast fitness is reported as 0.62.
Work on U7G C11G U32A U53G yielded a yeast fitness of no more than 0.5.
Work on U7G G39A C66U yielded a yeast fitness of no more than 0.5.
In the case of U7G G25A, the yeast fitness is reported as 0.799.
For U7G C30U C60U A69C, the yeast fitness was 0.576.
U7G C11G C34U G41A A57U C66U showed a yeast fitness of no more than 0.5.
U7G C22G G50A G67A showed a yeast fitness of no more than 0.5.
U7G C29U C31U G38C A70G showed a yeast fitness of no more than 0.5.
With U7G C11G C34U G41A A70U the yeast fitness was no more than 0.5.
For U7G C34U, the yeast fitness was 0.588.
Variant U7G C34G has a yeast fitness of 0.649.
Work on U7G C11G C34U A36G G41A A65G yielded a yeast fitness of no more than 0.5.
With U7G C27G U28G G52C G58C A65U A70C the yeast fitness was no more than 0.5.
Variant U7G A43U C61G has a yeast fitness of no more than 0.5.
Work on U7G C27A A36C A42U yielded a yeast fitness of 0.532.
U7G C11U showed a yeast fitness of 0.807.
U7G C11G gave a yeast fitness of 0.692.
With U7G C27G U28G G39C A42G the yeast fitness was no more than 0.5.
In the case of U7G C27U C33U G50C U53A A57U A65U, the yeast fitness is reported as no more than 0.5.
U7G C27U C49U gave a yeast fitness of 0.59.
Variant U7G C30U G50C has a yeast fitness of no more than 0.5.
Variant U7G G39C A42G has a yeast fitness of no more than 0.5.
U7G C22U C24U U53A showed a yeast fitness of no more than 0.5.
Variant U7G C11U G12C C33U U64A G68C has a yeast fitness of no more than 0.5.
Work on U7G C30A C55A yielded a yeast fitness of no more than 0.5.
U7G C46U C60A gave a yeast fitness of no more than 0.5.
In the case of U7G G10A C11G C27U A40U, the yeast fitness is reported as 0.538.
For U7G U13C A36U G50C U54C, the yeast fitness was no more than 0.5.
Variant U7G C11G A21G C34U G41A has a yeast fitness of no more than 0.5.
Variant U7G C27U G68A has a yeast fitness of no more than 0.5.
For U7G C27G U32C U35C A36G U53A G56A, the yeast fitness was no more than 0.5.
In the case of U7G G9A C31G A36G C62U, the yeast fitness is reported as no more than 0.5.
For U7G A43U C46A, the yeast fitness was 0.603.
For U7G C34A A36U G52A C60A, the yeast fitness was no more than 0.5.
In the case of U7G C22U C24G A65U C66U, the yeast fitness is reported as no more than 0.5.
For U7G C11G C34U G41A C61A A65C, the yeast fitness was no more than 0.5.
For U7G C49A C61U G67C, the yeast fitness was no more than 0.5.
Variant U7G C55U G56C G63U has a yeast fitness of 0.602.
Variant U7G C46A C61G A69G has a yeast fitness of no more than 0.5.
For U7G U28G, the yeast fitness was 0.635.
Work on U7G G68A yielded a yeast fitness of 0.821.
In the case of U7G G41A G48A, the yeast fitness is reported as 0.911.
In the case of U7G C62A, the yeast fitness is reported as 0.612.
In the case of U7G G18C, the yeast fitness is reported as 0.686.
With U7G C61U C66A the yeast fitness was 0.626.
U7G C33U C55G showed a yeast fitness of no more than 0.5.
U7G C29G C61U G68A showed a yeast fitness of no more than 0.5.
Work on U7G C22A U53C yielded a yeast fitness of no more than 0.5.
Work on U7G G23A A36U G39C yielded a yeast fitness of no more than 0.5.
Variant U7G C34A G44C G51A has a yeast fitness of no more than 0.5.
In the case of U7G C22A U64C, the yeast fitness is reported as no more than 0.5.
With U7G G50C G67C the yeast fitness was no more than 0.5.
In the case of U7G G41C C49G U59G G63A C66U, the yeast fitness is reported as no more than 0.5.
In the case of U7G U26G C33G U59A U64C, the yeast fitness is reported as 0.502.
In the case of U7G G10C A43U C55U, the yeast fitness is reported as no more than 0.5.
Variant U7G G39A has a yeast fitness of 0.874.
With U7G G39C the yeast fitness was 0.632.
In the case of U7G G51C, the yeast fitness is reported as 0.644.
Work on U7G G63A A65G yielded a yeast fitness of 0.828.
In the case of U7G C29G U35C C46U, the yeast fitness is reported as no more than 0.5.
For U7G C11G C34U G41A U54C U64C, the yeast fitness was no more than 0.5.
In the case of U7G U13A A69U, the yeast fitness is reported as 0.629.
U7G C60A A69G showed a yeast fitness of no more than 0.5.
U7G G50A showed a yeast fitness of 0.858.
Variant U7G C30U G38A G50A G68C has a yeast fitness of no more than 0.5.
With U7G G67A the yeast fitness was 0.826.
Variant U7G G25C A40U has a yeast fitness of 0.556.
U7G G38C gave a yeast fitness of 0.591.
Variant U7G A70C has a yeast fitness of 0.972.
Work on U7G A45U yielded a yeast fitness of 0.852.
Variant U7G G23C C24A C30G A36U C61U A65U has a yeast fitness of no more than 0.5.
In the case of U7G C11G C30G G41C, the yeast fitness is reported as no more than 0.5.
With U7G C34G A36C the yeast fitness was 0.525.
U7G A43U A65C showed a yeast fitness of 1.
U7G G38C C60G showed a yeast fitness of no more than 0.5.
U7G U26C A43G C49U gave a yeast fitness of no more than 0.5.
For U7G C29U C31U G38C, the yeast fitness was no more than 0.5.
With U7G C30U G38A the yeast fitness was 0.591.
In the case of U7G C30A G48A, the yeast fitness is reported as 0.673.
